Hits are enriched below; roughly 2% of the tested compounds scored in any of these assays.
LEDGF integ inh = blocks HIV-1 LEDGF/p75-dependent DNA integration. TR-FRET IN-LEDGF/p75 DNA integration, Eu/Cy5. inhibition, % at 3.7 µM. 0.64% of 370,000 active;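 active means inhibition above the screen-wide mean plus 3 SD, cut at about 13% in these data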;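 further: signal is the Cy5 over europium emission ratio at 671 and 618 nm; 0% = plate median of compound wells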
ASAP1 inh = ASAP1 ArfGAP inhibition | ASAP1-stimulated ARF1 GTP hydrolysis, GDP FP detection | inhibition, % at 16.5 µM | 0.19% of 360,000 active; in the data active means inhibition above about 25%;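 further: 0% = vehicle with enzyme and substrate and 100% = no enzyme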
TDP2 inh = TDP2 (human) inhibition, absorbance primary screen; O95551; recombinant TDP2, T5PNP hydrolysis, p-nitrophenol absorbance 415 nm; inhibition, % at 12.8 µM; 0.34% of 370,000 active;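 active means inhibition above the mean of all tested compounds plus 3 SD, set per campaign, cut at about 25% in these data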;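 further: 0% = DMSO with enzyme and 100% = buffer with substrate but no TDP2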
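Incubation: 2 h at 37 °C; Test system: recombinant human TDP2; Quantity: enzyme 120 nM; Read-out basis: percent inhibition; Medium: 50 mM Tris-HCl pH 7.5 with Mg2+, KCl, DTT, BSA; Repeats: single replicate; Compound: 12.8 µM single point, 1% DMSO; Signal: epi absorbance; Reagent: 5 mM T5PNP chromogenic substrate; Benchmarks: no-enzyme high, DMSO-plus-enzyme low.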
ARFGAP1 inh = inhibitors of rat ARFGAP1; Q62848; Arfgap1-stimulated ARF1 GTP hydrolysis, GDP FP detection; inhibition, % at 16.5 µM; 0.26% of 360,000 active;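 active means inhibition above a per-plate limit, mean inhibition of low control wells plus 3 SD, cut at about 25% in these data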;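 further: 0% = DMSO wells with enzyme and 100% = wells lacking Arfgap1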
Target sequence (Q62848 1-136 limits assumed): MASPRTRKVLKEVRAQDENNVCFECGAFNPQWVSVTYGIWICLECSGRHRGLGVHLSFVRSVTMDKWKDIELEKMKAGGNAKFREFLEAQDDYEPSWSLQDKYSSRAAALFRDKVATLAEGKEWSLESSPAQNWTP
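material = rat Arfgap1 catalytic domain, aa 1-136 | also added = human ARF1(Δ1-17)-GTP substrate | compound dosing = one concentration, 16.5 µM, DMSO 1.26% | times = GTP hydrolysis reaction 2 h at 25 °C | measured by = FP, GDP Alexa 633 tracer displaced from anti-GDP antibody, 620/688 nm | evaluation = percent inhibition of Arfgap1-stimulated GTP hydrolysis | replication = single well per compound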
MBD2 inh = blocks human MBD2 binding to methylated DNA. 0.31% of 370,000 active. Q9UBB5. TR-FRET, MBD2 binding to methylated oligonucleotide. inhibition, % at 4.4 µM; in the data active means inhibition above about 13%
Target sequence (Q9UBB5 whole entry, looked up): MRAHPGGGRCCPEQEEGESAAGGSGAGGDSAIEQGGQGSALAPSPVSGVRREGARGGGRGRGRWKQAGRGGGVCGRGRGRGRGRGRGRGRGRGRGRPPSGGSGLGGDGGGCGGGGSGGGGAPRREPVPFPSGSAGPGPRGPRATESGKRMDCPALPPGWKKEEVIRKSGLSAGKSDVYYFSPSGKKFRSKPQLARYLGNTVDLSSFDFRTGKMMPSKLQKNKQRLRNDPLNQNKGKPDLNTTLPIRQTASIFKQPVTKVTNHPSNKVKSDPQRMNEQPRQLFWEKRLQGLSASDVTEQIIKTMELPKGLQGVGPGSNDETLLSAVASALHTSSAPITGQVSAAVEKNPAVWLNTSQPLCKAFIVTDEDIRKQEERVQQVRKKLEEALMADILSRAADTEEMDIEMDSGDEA
UHRF1 MBD2 ctr = UHRF1 methyl-DNA binding inhibition; Q96T88; UHRF1 binding to methylated oligo, TR-FRET; inhibition, % at 4.4 µM; 0.75% of 370,000 active; AID 687016; in the data active means inhibition above about 21%;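 further: UHRF1 SRA domain binding a hemimethylated CpG hairpin DNA probe; 0% = median of test compound wells and 100% = reference inhibitor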
* = called active by the depositor; . = no result given.

SMILES	LEDGF integ inh	ASAP1 inh	TDP2 inh	ARFGAP1 inh	MBD2 inh	UHRF1 MBD2 ctr
O=C(Nc1cccc2nsnc12)c1cccnc1	-4	-5	0	-6	1	55*
CN(C)S(=O)(=O)c1cccc(NC(=S)Nc2cccc3cnccc23)c1	7	-7	28*	20	-3	2
CC(=O)CCC(=O)NC1CCCc2c1cnn2-c1ccc(C(C)(C)C)cc1 (centres undefined)	-4	-2	4	9	1	34*
CCCCCCC/C=C(\C)[C@@H](O)[C@@H](C)C(=O)N1CCC[C@@H]1C(=O)O[C@H](C(=O)O[C@@H](C)C(=O)O)[C@@H](C)CC	3	.	-8	.	4	10
COc1ccc(-n2nnnc2C(c2cc3ccccc3o2)N2CCN(C/C=C/c3ccccc3)CC2)cc1 (centres undefined)	10	18	-11	7	5	23*
Cc1ccc(NC(=O)OC2CC3CC2[C@H]2CCCCN2C3)cc1C (some centres undefined)	1	.	11	.	1	-2
COc1ccc(CNCC#Cc2ccc(C)cc2)c(OC)c1	1	.	-7	.	-3	-1
Cc1ccc(S(=O)(=O)N(C)CC(=O)NNC(=O)CCNS(=O)(=O)c2cccc(C)c2)cc1	-3	3	5	-2	2	34*
Cc1cc(N2CCN(Cc3ccc4c(c3)OCO4)CC2)n2nc(C)nc2n1	7	.	-15	.	5	13
COc1ccc(CNC(=O)C[C@H]2C[C@H](C(=O)N3CCCCC3)[C@@]3(C)c4[nH]c5ccc(Cl)cc5c4CCN3C2=O)cc1OC	-4	2	-2	-6	11	21*
Cc1ccc(NC(=O)CNC(=O)c2ccc(C)o2)cc1	-1	1	8	1	3	-1
COc1cccc(CN(C)C(=O)c2cccnc2SC)c1OC	-1	9	5	18	9	26*
COc1ccc(C(=O)NCCONC(=O)c2ccc(OC)cc2)cc1	1	-3	3	11	0	3
Cc1ccc2nc(-c3ccco3)c(Cc3ccsc3)n2c1	-1	-1	4	-2	7	23*
COC(=O)c1sc(N)nc1C(C)(C)C	-1	-14	8	10	0	-1
CC1CCCCN1CCNC(=O)Cn1nc(-c2ccccc2)ccc1=O (centres undefined)	-1	-1	-7	-7	-1	-3
CC(C)C[C@@H](CNCC(=O)[C@H](Cc1c[nH]c2ccccc12)NC(=O)c1[nH]cnc1C(=O)N[C@@H](C)CN)NC(=O)c1nc[nH]c1C(=O)N[C@@H](C)C(=O)O	1	7	8	-10	8	22*
CC(=O)c1c(C(C)=O)c(C)n(Cc2ccccc2)c1C	2	8	0	-7	2	-2
O=[n+]1cc(-c2ccccc2)n([O-])c2c1CCC2	0	0	9	1	5	21*
COc1ccc2c(c1)c(=O)oc1cc(OCC(=O)NC3CCCCC3)ccc12	5	-5	-12	5	10	25*
Cc1ccnc2nc(C(=O)Nc3ccc4c(c3)OCO4)nn12	2	-6	-4	2	10	23*
O=C(O)c1ccc(NC(=O)c2ccc(COc3ccccc3)o2)cc1	0	-9	-4	-8	1	26*
COc1cc(C2(c3ccc(O)c(OC)c3)C(=O)Nc3c(C)cc(Br)cc32)ccc1O	-3	10	2	20	0	31*
CCOC(=O)C1=NOC(C(C)=O)(C(=O)N2CCOCC2)C1 (centres undefined)	-2	.	-1	.	1	2
CCOc1ccccc1NC(=O)CN(c1cc(C)cc(C)c1)S(=O)(=O)c1c(C)noc1C	-2	1	6	1	0	27*
SMILES	LEDGF integ inh	ASAP1 inh	TDP2 inh	ARFGAP1 inh	MBD2 inh	UHRF1 MBD2 ctr
Cc1ccc(NC(=O)CN2C(=O)N/C(=C/c3cc(C)n(-c4ccc(C(=O)O)cc4)c3C)C2=O)cc1	7	-4	8	14	-5	5
Oc1ccc(-c2n[nH]c(=S)n2Cc2ccco2)cc1	1	-7	1	-2	4	1
Cc1cc(N(C)C)ccc1[N+](=O)[O-]	1	-1	-11	7	-8	-4
O=S(=O)(c1ccc2c(c1)OCCO2)N1CCN(S(=O)(=O)c2c(F)cc(F)cc2F)CC1	6	-10	17	-2	6	29*
N#Cc1ccc(OCC(=O)OCC(=O)Nc2cc(C(F)(F)F)ccc2N2CCOCC2)cc1	3	-1	-8	6	2	-1
CCCc1nc2ccc(C)cn2c1Cc1ccccc1C(F)(F)F	0	-11	5	-13	10	24*
CCCCCC(=O)NC(=S)Nc1ccccc1C(=O)OC	6	1	5	1	12	24*
O=C(NC12CC3CC(CC(C3)C1)C2)c1ccc(-c2cccc(Cl)c2)o1	2	-7	-2	5	8	21*
O=C1CN(C(=O)CNCc2ccc(Cl)cc2)c2ccccc2N1	-1	-5	5	7	2	62*
COc1ccc(C(C)=O)cc1COC(=O)c1ccc(S(=O)(=O)N(C)C)cc1	-1	17	-16	9	-4	-2
CCCCNC(=O)C1c2ccccc2OCC(=O)N1C1CC1 (centres undefined)	4	-3	6	-9	3	21*
Cc1ccc(Nc2nc3c([nH]2)c(=O)[nH]c(=O)n3C)cc1	45*	8	-1	-1	2	-2
COc1cc2c(c(OC)c1OC)C1(CCCCC1)CC2NS(=O)(=O)C(C)C (centres undefined)	2	12	-9	2	-2	0
c1ccc(Nc2nc(-c3ccncc3)nc3ccccc23)cc1	2	-6	-1	8	-4	5
CN(C)CCCCCNCCCNC(=O)/C=N\O	-2	-12	-4	-2	1	-3
O=C(NC1CCN(S(=O)(=O)c2ccc(Cl)cc2)CC1)c1cccnc1	0	7	2	15	10	31*
Cc1cccn2c(/C=N/OCc3cccc(F)c3)c(-c3ccc(Cl)cc3)nc12	-1	3	10	3	8	23*
COc1ccc(Cl)cc1NC(=S)N1CCN(C(=O)c2ccco2)CC1	-1	-3	-6	39*	-4	-2
